Data reported in ChEMBL document CHEMBL1155279, “1,5-Diaryl-2-ethyl pyrrole derivatives as antimycobacterial agents: design, synthesis, and microbiological evaluation” (Eur J Med Chem, 2009).
Values after ≈ are worked out from the molar mass of the structure shown.

Test system: Mycobacterium tuberculosis
Assay: Antimycobacterial activity against rifampicin-resistant Mycobacterium tuberculosis ATCC 35838 by twofold agar dilution method
Type: functional
Summary of the method: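 Twofold agar dilution in Middlebrook 7H11 agar with 10% OADC (oleic acid, albumin, dextrose). Compounds dissolved in DMSO at 5 mg/mL (one in ethanol at 6 mg/mL), stock, stored cold. MIC determined for each strain. Strains: M. tuberculosis CIP 103471, H37Rv ATCC 27294, rifampicin-resistant ATCC 35838, M. avium CIP 103317.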

**Q.** With `CCc1c(CN2CCSCC2)cc(-c2ccc(F)cc2)n1-c1ccccc1F` as the compound, how does the MIC read?
**A.** 2 µg/mL (≈ 5.02 µM)

**Q.** With `CCc1c(CN2CCSCC2)cc(-c2ccccc2F)n1-c1ccccc1F` as the compound, how does the MIC read?
**A.** 8 µg/mL (≈ 20.1 µM)

**Q.** `CCc1c(CN2CCSCC2)cc(-c2ccccc2)n1-c1ccccc1` was tested. Which MIC did it give?
**A.** 4 µg/mL (≈ 11 µM)

**Q.** With `CCc1c(CN2CCSCC2)cc(-c2ccc(F)cc2)n1-c1ccccc1` as the compound, how does the MIC read?
**A.** 1 µg/mL (≈ 2.63 µM)

**Q.** `CCc1c(CN2CCN(C)CC2)cc(-c2ccc(Cl)cc2)n1-c1ccc(Cl)cc1` was tested. Which MIC did it give?
**A.** 4 µg/mL (≈ 9.34 µM)

**Q.** Which MIC does the source give for `CCc1c(CN2CCSCC2)cc(-c2ccc(C)cc2)n1-c1ccc(F)cc1` here?
**A.** 0.25 µg/mL (≈ 0.634 µM)

**Q.** How did the MIC turn out when `CCc1c(CN2CCSCC2)cc(-c2ccccc2)n1-c1ccc(F)cc1` was run?
**A.** 4 µg/mL (≈ 10.5 µM)

**Q.** With `CO[C@H]1/C=C/O[C@@]2(C)Oc3c(C)c(O)c4c(O)c(c(/C=N/N5CCN(C)CC5)c(O)c4c3C2=O)NC(=O)/C(C)=C\C=C\[C@H](C)[C@H](O)[C@@H](C)[C@@H](O)[C@@H](C)[C@H](OC(C)=O)[C@@H]1C` [RIFAMPIN] as the compound, how does the MIC read?
**A.** > 100 µg/mL

**Q.** For `CN[C@@H]1[C@H](O[C@H]2[C@H](O[C@H]3[C@H](O)[C@@H](O)[C@H](N=C(N)N)[C@@H](O)[C@@H]3N=C(N)N)O[C@@H](C)[C@]2(O)C=O)O[C@@H](CO)[C@H](O)[C@H]1O` [STREPTOMYCIN], which MIC is on record?
**A.** 0.5 µg/mL (≈ 0.86 µM)
